Test results taken from paper PMC3107129 (Nature chemical biology, 2010).

Tests used:
[1] = molecular target: TTR in human blood plasma (Homo sapiens, UniProt P02766); assay: covalent modification of TTR in human blood plasma ex vivo; assay type: binding; details: compound 10.8 μM, 37 °C, maximum 50% (2/4 subunits)
Procedure, shortened: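 Test compound at 10.8 μM final, from DMSO stock, incubated with human plasma (TTR 3.6–5.4 μM) for 24 h at 37 °C with rocking. Plasma pre-cleared on plain sepharose for 1 h at 4 °C. TTR immunocaptured on anti-TTR sepharose for 20 min at 4 °C, then washed with Tris-saline ± 0.05% saponin. Eluted with 100 mM triethylamine, pH 11.5. C18 RP-HPLC, 45-min 0.1% TFA water→acetonitrile gradient; at most 2/4 subunits modifiable.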

[2] = molecular target: recombinant WT-TTR (Homo sapiens, UniProt P02766); assay: conjugation of recombinant WT-TTR by RP-HPLC; assay type: binding; details: for conjugation half-life (t50) with WT-TTR: recombinant WT-TTR, C18-RP-HPLC
[3] = molecular target: T1, K15A-TTR (Homo sapiens, UniProt P02766, K35A); assay: reaction with K15A-TTR homotetramer by RP-HPLC; assay type: binding; details: compound 7.2 μM, 18 h, 25 °C
[4] = molecular target: T1, K15A-TTR; assay: non-covalent binding to K15A-TTR; details: out of a maximum of 2 eq.; immunocapture, high-pH dissociation, HPLC
[5] = molecular target: T1, K15A-TTR; assay: K15A-TTR fibril formation at pH 4.4 with non-covalent stabilizers; assay type: biochemical; details: compound 7.2 μM, 72 h
[6] = test system: IMR-32 human neuroblastoma cells; details: cited from earlier work

O=C(Sc1ccccc1)c1cccc(/C=C/c2cc(Br)c(O)c(Br)c2)c1 [Compound 1]
% Modification of TTR subunits in Human Blood Plasma [1]: 36% (±0.4%) | conjugation half-life (t50) with WT-TTR [2]: 143 min

Cc1cc(/C=C/c2cccc(C(=O)Sc3ccccc3)c2)cc(C)c1O [Compound 2]
% Modification of TTR subunits in Human Blood Plasma [1]: 48% (±1.3%) | conjugation half-life (t50) with WT-TTR [2]: 5 to 15 min

Cc1cc(/C=C/c2cccc(C(=O)Oc3ccccc3[N+](=O)[O-])c2)cc(C)c1O [Compound 3]
% Modification of TTR subunits in Human Blood Plasma [1]: 49% (±0.7%) | conjugation half-life (t50) with WT-TTR [2]: 5 to 15 min

Cc1cc(/C=C/c2cccc(C(=O)Oc3ccc(F)cc3)c2)cc(C)c1O [Compound 4]
reaction with K15A-TTR [3]: no reaction could be detected | equivalents non-covalently bound to K15A-TTR homotetramer [4]: 1.4 eq.

Cc1cc(/C=C/c2ccc(C(=O)Oc3ccccc3[N+](=O)[O-])cc2)cc(C)c1O [Compound 6]
reaction with K15A-TTR [3]: more non-chemoselective conjugation

Cc1cc(/C=C/c2ccc(C(=O)Oc3ccc(F)cc3)cc2)cc(C)c1O [Compound 7]
conjugation yield with WT-TTR ([2]; WT-TTR […], compound 7.2 μM, 18 h, 25 °C): lower modification yield

Cc1cc(/C=C/c2cccc(C(=O)O)c2)cc(C)c1O [Compound 8]
stabilization of K15A-TTR against fibril formation [5]: additional stabilization of K15A-TTR was observed

Cc1cc(/C=C/c2ccccc2)cc(C)c1O [Compound 9]
stabilization of K15A-TTR against fibril formation [5]: additional stabilization of K15A-TTR was observed

Oc1ccc(/C=C/c2cc(O)cc(O)c2)cc1 [resveratrol]
prevention of amyloid-formation-associated cytotoxicity [6]: known to prevent amyloid-formation-associated cytotoxicity
